Laboratory results published in ChEMBL document CHEMBL1123620, “Renin inhibitors. Statine-containing tetrapeptides with varied hydrophobic carboxy termini” (J Med Chem, 1987).

Legend:
Renin [1] = molecular target: T1, Renin (Homo sapiens, UniProt P00797); test: Inhibition of purified human kidney renin, fluorometric assay using a synthetic tetradecapeptide renin substrate at 10e-9 M concentration
T1 sequence (P00797 whole entry): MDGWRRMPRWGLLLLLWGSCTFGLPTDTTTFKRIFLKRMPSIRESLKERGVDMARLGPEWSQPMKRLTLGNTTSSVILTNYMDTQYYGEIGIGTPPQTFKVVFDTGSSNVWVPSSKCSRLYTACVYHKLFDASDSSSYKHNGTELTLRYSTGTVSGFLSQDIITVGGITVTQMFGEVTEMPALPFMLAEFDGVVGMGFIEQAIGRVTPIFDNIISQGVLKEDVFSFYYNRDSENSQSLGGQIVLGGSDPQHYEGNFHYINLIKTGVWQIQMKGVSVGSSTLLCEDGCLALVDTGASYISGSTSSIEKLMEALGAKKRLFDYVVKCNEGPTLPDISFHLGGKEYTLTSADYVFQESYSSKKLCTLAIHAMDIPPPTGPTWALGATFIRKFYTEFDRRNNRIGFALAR
Summary of the method: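 Purified human kidney renin with synthetic tetradecapeptide substrate, read fluorometrically for peptidal amino termini, at 37°C in 0.10 M citrate phosphate, pH 7.20. Ki from linear I/V vs. [I] plots, assuming competitive inhibition. Estimated error ±20%.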

Renin [2] = molecular target: T1, Renin; test: Inhibition of purified human kidney renin, radioimmunoassay using a synthetic tetradecapeptide renin substrate at 10e-9 M concentration
Renin [3] = molecular target: T1, Renin; test: Inhibition of human plasma renin at 10e-9 M concentration; conditions: read-out: I50
Summary of the method: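 Human plasma renin acting on endogenous plasma angiotensinogen at pH 7.4 (phosphate), 37°C. Renin and substrate levels were not measured. 8-Hydroxyquinoline or phenylmethanesulfonyl fluoride served as angiotensinase inhibitor. Angiotensin I was measured by radioimmunoassay. I50 values were generally reproducible within ±30%.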

Renin [4] = molecular target: T1, Renin; test: Inhibition of purified human kidney renin, radioimmunoassay using the natural substrate partially pure angiotensinogen at 10e-9 M concentration
Summary of the method: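 Purified human kidney renin (0.02 ng) with 500 ng partially purified human angiotensinogen (0.08 μM, about 1% pure), 60 min at 37°C in 0.1 M citrate phosphate, pH 7.20. Inhibitor added in 10% methanol or DMF. Quenched by boiling for 1 min.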

Renin (Sus scrofa) = test: Inhibition of hog kidney renin at 10e-9 M concentration; conditions: read-out: I50

Ki (Renin [1]) [nM]	Ki (Renin [2]) [nM]	IC50 (Renin [3]) [nM]	Ki (Renin [4]) [nM]	IC50 (Renin (Sus scrofa)) [nM]	SMILES
67	36	178	220	480	CC(C)CC(NC(=O)[C@H](Cc1c[nH]cn1)NC(=O)[C@H](Cc1ccccc1)NC(=O)OC(C)(C)C)C(O)CC(=O)N[C@@H](CC(C)C)C(=O)NC(C)C(O)c1ccccc1 (stereo not given in full)
0.064	0.04	127	97	280	CC(C)CC(NC(=O)[C@H](Cc1c[nH]cn1)NC(=O)[C@H](Cc1ccccc1)NC(=O)OC(C)(C)C)C(O)CC(=O)N[C@@H](CC(C)C)C(=O)NC1CCN(Cc2ccccc2)CC1 (stereo not given in full)
19	6	49	100	14	CC(C)CC(NC(=O)[C@H](Cc1cnc[nH]1)NC(=O)[C@H](Cc1ccccc1)NC(=O)OC(C)(C)C)C(O)CC(=O)N[C@@H](CC(C)C)C(=O)NC(C)c1ccccc1 (single isomer, unassigned; (+))
120	520	569	320	5.8	C=C1c2ccccc2CC(NC(=O)[C@H](CC(C)C)NC(=O)CC(O)C(CC(C)C)NC(=O)[C@H](Cc2c[nH]cn2)NC(=O)[C@H](Cc2ccccc2)NC(=O)OC(C)(C)C)c2ccccc21 (stereo not given in full)
